Laboratory results taken from ChEMBL document CHEMBL4513216, “Probing the Open Global Health Chemical Diversity Library for Multistage-Active Starting Points for Next-Generation Antimalarials” (ACS Infect Dis, 2020).

Experiment: Toxicity liver stage against HepG2, at 10uM
Format: cell-based
Design: test concentration 10 uM, cell line HepG2-A16-CD81EGFP
Conditions: human, HepG2-A16-CD81EGFP cells; read-out: INHIBITION
Procedure, shortened: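 Uninfected HepG2-A16-CD81EGFP cells, 3 × 10^3 per well, 1536-well, plated on prespotted compound at 10 μM final, parasite-free screening media added to match infected plates; puromycin 10 μM positive, DMSO 0.5% negative; run in parallel with 48 h PbLuc assay at 37 °C, 5% CO2; viability by CellTiter-Glo luminescence, normalized to controls.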

Structure (SMILES) | cytotoxicity at 10 µM [%]
CN(C)CCN(C)C[C@H]1CN2CC[C@H]1C[C@@H]2CNC(=O)Nc1ccsc1 | 9.53
CN1C(=O)CO[C@H](c2ccc(NC(=O)c3cccnc3)cc2)[C@H]1CO | 6.15
CCC(CNC(=O)C1CC1)(OC)c1ccccc1 (stereo unspecified) | -4.34
CCN1CCc2c(c(COC)nn2C)C1 | 5.09
CN1C(=O)CCCC12CCCN(C(=O)c1ccoc1)C2 (stereo unspecified) | -4.04
CC(C)COCC1CN(Cc2cnn(C)c2)Cc2ncn(C)c21 (stereo unspecified) | 0.588
Cn1cc(CN2C[C@@H]3COC[C@]3(C(=O)NCc3cccs3)C2)cn1 | 7.22
CC/N=c1\nc(NCC)nc2n1C(O)(Nc1cccc(Cl)c1Cl)CS2 (stereo unspecified) | 14.1
O=C(c1cc(Br)ccc1-n1cnnn1)N1CCCC1 | -9.24
O=C(CCc1ccc2c(c1)CCO2)Nc1nnn[nH]1 | 0.301
Cc1nn(C)c(=O)c2nn(-c3ccc(Cl)cc3)c(C)c12 | -4.18
O=S(=O)(Cc1ccc(Br)cc1)NCCO | 6.73
Cn1cc(N2CC3(CCN(S(=O)(=O)C4CC4)C3)CC2=O)cn1 (stereo unspecified) | -9.82
CN(C)c1nccnc1C1CCN(C(=O)C2(C)CCCCN2C)CC1 (stereo unspecified) | 10
CN(C)C(=O)C1(c2cnccn2)CCCN1C(=O)Cc1ccccc1 (stereo unspecified) | 0.225
CC(C)c1nccn1-c1nccnc1C1CCCN1Cc1ccccc1 (stereo unspecified) | -0.943
Fc1cccc(CN2CCC(c3noc(-c4ccncc4)n3)CC2)c1F | -6.21
CC(C)(C)c1nnc(CSc2ccccn2)o1 | 5.23
O=C1CCCN1CCN1CCCCC1Cn1cccn1 (stereo unspecified) | 12.9
CCNC(=O)C1CCN(Cc2ccccc2OCC(F)(F)F)CC1 | -3.03
COc1c(C)cnc(CSc2nnc(N)s2)c1C | 10.1

Structure (SMILES) | cytotoxicity at 10 µM [%]
CCCc1nc(CN(C)CC2CCN(CCO)CC2)no1 | 2.64
COCc1ccc(CNC(=O)CN2CCc3ccccc32)cc1 | 6.68
Cc1cc(NS(=O)(=O)c2ccc(Cl)s2)ccc1-n1cccc1C(=O)O | 3.2
Cc1cc(C(=O)N2CCOC(c3nc(C)n[nH]3)C2)[nH]n1 (stereo unspecified) | -11.7
Cc1cc2c(cc1NC(=O)NCC(C)C)OCO2 | 1.01
COc1ccc2c(c1)CCCN2C(=O)NCCc1cnn(C)c1 | -6.94
O=C(CCC(=O)c1cccs1)NC1(C(=O)NCC2CC2)CCCC1 | -10.6
Cc1ccc(C(=O)NCCCNS(C)(=O)=O)c(=O)[nH]1 | -15.3
CCC(CNC(=O)c1ccc(=O)[nH]n1)N1CCc2ccccc2C1 (stereo unspecified) | -7.9
Cc1nn(C)c2sc(C(=O)N3CCCC(n4ccnc4C)C3)cc12 (stereo unspecified) | -10
CCS(=O)(=O)N1CCN(CC2CC2)c2ncccc2C1 | 7.97
O=C1COC2(COCCN(c3cnccn3)C2)CN1c1cccc(F)c1 (stereo unspecified) | -104
COC[C@@H]1CCC[C@@]12CN(C(=O)N(C)C)CCO2 | -102
O=C(c1cscn1)N1CCC2(CCN(Cc3nccs3)C2)CC1 | 1.8
CC(C)NC(=O)N1CCCC(c2nnc(CN3CCOCC3)n2C)C1 (stereo unspecified) | -0.392
CC(c1ccccn1)N(C)Cc1ccc(-n2cncn2)cc1 (stereo unspecified) | 5.33
COc1cc(N2CCCC(c3ncc[nH]3)C2)ncn1 (stereo unspecified) | 3.47
CCO[C@H]1CN(C)C[C@@H]1NC(=O)c1cc(C)nc2ccc(C)cc12 | 4.15
Cc1cc(C)n(C2CCN(Cc3c(-c4cc(C)on4)nn(C)c3Cl)C2)n1 (stereo unspecified) | 3.84
c1ccc(CCCC2CN(Cc3ncc[nH]3)CCO2)cc1 (stereo unspecified) | -3.83
CC(C)[C@H](NC(=O)c1cccc(CCC(C)(C)O)c1)C(N)=O | -0.471

Structure (SMILES) | cytotoxicity at 10 µM [%]
Cc1cc(N2CCCC3(CN(C)C(=O)O3)C2)c2cc3c(cc2n1)OCO3 (stereo unspecified) | -5.05
Cc1nc(N2CCC(O)(c3ccccc3)CC2)c2c(C)nn(C)c2n1 | 1.22
CC(C)C[C@@H](CO)n1cc(-c2cncnc2)nn1 | -0.268
CN(C)[C@H]1CN(C(=O)CCCc2ccc(F)cc2)C[C@@H]1C1CC1 | -3.01
COc1ccccc1CN(C)C(=O)CN1C(=O)OC[C@@H]1c1ccccc1 | -43.6
O=C1CC2(CCCC2)CC(=O)N1Cc1nccs1 | 3.16
O=C(c1ccc(O)c(Cl)c1)N1C[C@@H](CN2CCCCCC2)[C@@H](CO)C1 | 1.89
CNc1ccnc(NCCC(=O)Nc2ccccc2C)n1 | -1.53
Nc1nccc(NCc2cc3n(n2)CCCN(C(=O)C2CCC2)C3)n1 | -6.49
CSCC[C@H](N)C(=O)NCc1cc2n(n1)CCCN(C(=O)C1CCC1)C2 | -12.9
CC(=O)N1CCN(c2cc(-c3ccccc3)nc3c(C)c(C)nn23)CC1 | -13.1
COc1ccccc1CC(=O)N1CC[C@@]2(CCCO2)[C@@H](OC)C1 | 11.7
COc1cccc(C(=O)Nc2cc(CC(C)C)nn2C)c1 | -9.42
CCn1c(C(=O)N2CCN(C(=O)COC)CC2)cc2ccccc21 | -6.59
CC(C)c1nccn1C1CCCN(C(=O)c2cnn(C)c2C2CC2)C1 (stereo unspecified) | -5.5
O=C(CCN1C(=O)CCC1=O)Nc1cnn(-c2ccccc2Cl)c1 | -9.56
O=C(NCCCn1cncn1)N1CCCC(N2CCCC2)C1 (stereo unspecified) | -2.66
N#Cc1cnn(-c2ccc(C(=O)Nc3ccccn3)cc2)c1N | -9.03
CCc1[nH]ncc1C(=O)N1CCCC(n2ccnc2C(C)C)C1 (stereo unspecified) | 2.43
CCOc1cccc2c1OCC(C(=O)NS(=O)(=O)Cc1ccccc1)=C2 | -7.22
COc1ccc(C(=O)N2CCCC(C)C2)cc1F (stereo unspecified) | -11.6

Structure (SMILES) | cytotoxicity at 10 µM [%]
Cc1ccc(OCC(O)CN2CCC(Cn3cccn3)CC2)cc1 (stereo unspecified) | -16
Cc1nc(CNCC2CCCN2c2cccnn2)no1 (stereo unspecified) | -1.59
O[C@@H]1CN(Cc2ccc(F)cc2)CC[C@H]1NCc1ccccn1 | -2.83
Cc1cc(C)nc(Nc2cccc(C3CCCN(C)C3)n2)n1 (stereo unspecified) | -4.45
CC(C)N(C)Cc1cnc2n1CCN(Cc1ccco1)C2 | 2.22
CCN1C[C@H]2C3(CCN(C(=O)NC(C)C)CC3)CC[C@@]2(C(=O)N(C)C)C1 | -109
CCN1CCC12CCN(C(=O)c1cc(C)on1)C2 (stereo unspecified) | 5.71
Cn1cc(CN2CCCC23CCN(C(=O)c2cccs2)CC3)cn1 | 2.17
Cc1ccc(CN2Cc3nnn(C)c3C(COCc3ccccc3)C2)o1 (stereo unspecified) | 5.44
COc1ncccc1CN1Cc2nnn(C)c2C(COCC2CC2)C1 (stereo unspecified) | 12.4
CN(C)C(=O)CN1CCC2(CCN(CC3CC3)CC2)C1=O | -3.69
O=C(c1ccccn1)N1CCC2(CCCN(c3nncs3)C2)C1 (stereo unspecified) | -111
O=C(c1ccno1)N1CC[C@@H]2O[C@@H](COCCN3CCCC3)CC[C@@H]21 | 0.925
CN1[C@H](Cn2cccn2)C[C@@H]2CN(Cc3cccs3)CC[C@@H]21 | 11.9
CN1CCC(N2CCC(C(=O)N(C)C)CC2)CC1 | -1.82
Cn1cc(C(=O)NCc2cncc3c2CCN(CC2CC2)C3)cn1 | -103
CC1=N[C@@]2(CC[C@@H]3CN(Cc4ccccc4C)C[C@@H]32)C(=O)N1CC1CC1 | -2.6
N#Cc1cccc(C(=O)N2C[C@@H]3CC[C@H]2CN(C(=O)C2CCC2)C3)c1 | -2.5
